Reference: ChEMBL document CHEMBL1150253, “Synthesis and anti-platelet evaluation of 2-benzoylaminobenzoate analogs” (Bioorg Med Chem, 2008)

How the values were obtained:
Blood [1] = experiment: Inhibition of arachidonic acid-induced platelet aggregation in human blood after 3 mins by turbidimetric assay; type: functional, tissue-based; conditions: 0.05 h
In short: (§1)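 Washed human platelets were prepared from ACD-anticoagulated blood of healthy volunteers who had taken no drugs for two weeks. They were resuspended at 3 × 10⁸/ml in Tyrode's solution with Ca²⁺ 2 mM, glucose 11.1 mM and BSA 3.5 mg/ml. Platelets were preincubated with DMSO (0.5%) or compound at 37 °C for 3 min, stirring at 1200 rpm. Inducers were arachidonic acid, collagen, U46619 or thrombin (0.1 U/ml). Aggregation was read by light transmission. IC50 is mean ± SEM, n = 3.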

Blood [2] = experiment: Inhibition of thrombin-induced platelet aggregation in human blood after 3 mins by turbidimetric assay; conditions: 0.05 h
Blood [3] = experiment: Inhibition of collagen-induced platelet aggregation in human blood after 3 mins by turbidimetric assay; conditions: 0.05 h
Blood [4] = experiment: Inhibition of U46619-induced platelet aggregation in human blood after 3 mins by turbidimetric assay; type: functional, tissue-based; conditions: 0.05 h; in short: as §1
Platelet [5] = experiment: Inhibition of arachidonic acid-induced TxB2 formation in human platelet at 0.5 uM per 3 x 10^8 platelets by immunoassay; type: functional
In short: (§2)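 Washed human platelets were suspended in Tyrode's solution with Ca²⁺, glucose and BSA and preincubated with DMSO or compound at 37 °C for 3 min. Arachidonic acid was then added. After 5 min the reaction was stopped with EDTA (2 mM) plus indomethacin. Samples were centrifuged for 3 min at 13,000 rpm. Supernatant TxB2 was measured by enzyme immunoassay and expressed per 3 × 10⁸ platelets. Values are mean ± SEM, n = 3.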

Platelet [6] = experiment: Inhibition of arachidonic acid-induced TxB2 formation in human platelet at 1 uM per 3 x 10^8 platelets by immunoassay; type: functional; in short: as §2
Platelet [7] = experiment: Inhibition of arachidonic acid-induced TxB2 formation in human platelet at 200 uM per 3 x 10^8 platelets by immunoassay; type: functional; in short: as §2

## CCCOC(=O)c1ccc(F)cc1NC(=O)c1ccccc1Cl
Blood [1]
  IC50: 1.6 µM
Blood [2]
  IC50: > 100 µM
Blood [3]
  IC50: 9.3 µM

## CCCNC(=O)c1ccc(Cl)cc1NC(=O)c1ccccc1Br
Blood [1]
  IC50: 1.5 µM
Blood [4]
  IC50: > 100 µM
Blood [2]
  IC50: > 100 µM
Blood [3]
  IC50: 3.4 µM

## CCCOC(=O)c1ccc(Cl)cc1NC(=O)c1ccccc1OC
Blood [1]
  IC50: 23.4 µM
Blood [4]
  IC50: > 100 µM
Blood [2]
  IC50: > 100 µM
Blood [3]
  IC50: > 100 µM

## COC(=O)c1ccc(Cl)cc1NC(=O)c1c(F)cccc1F
Blood [1]
  IC50: 0.7 µM
Blood [4]
  IC50: > 100 µM
Platelet [5]
  Activity: 61.18 ng
Platelet [6]
  Activity: 29.48 ng
Blood [2]
  IC50: > 100 µM

## CCCCOC(=O)c1ccc(Cl)cc1NC(=O)c1ccccc1Br
Blood [1]
  IC50: 7.1 µM
Blood [4]
  IC50: > 100 µM
Blood [2]
  IC50: > 100 µM
Blood [3]
  IC50: 50.4 µM

## CCCCOC(=O)c1ccc(Cl)cc1NC(=O)c1ccccc1F
Blood [1]
  IC50: 3 µM
Blood [4]
  IC50: > 100 µM
Blood [2]
  IC50: > 100 µM
Blood [3]
  IC50: 32.1 µM

## CCOC(=O)c1ccc(Cl)cc1NC(=O)c1ccccc1Cl
Blood [1]
  IC50: 1 µM
Blood [4]
  IC50: > 100 µM
Blood [2]
  IC50: > 100 µM
Blood [3]
  IC50: 7.6 µM

## CCCOC(=O)c1ccc([N+](=O)[O-])cc1NC(=O)c1ccccc1F
Blood [1]
  IC50: 4.7 µM
Blood [2]
  IC50: > 100 µM
Blood [3]
  IC50: 3.5 µM

## CC(C)OC(=O)c1ccc(Cl)cc1NC(=O)c1c(F)cccc1F
Blood [1]
  IC50: > 100 µM
Blood [4]
  IC50: > 100 µM
Blood [2]
  IC50: > 100 µM
Blood [3]
  IC50: 28.8 µM

## CCCCOC(=O)c1ccc(Cl)cc1NC(=O)c1c(Cl)cccc1Cl
Blood [1]
  IC50: > 100 µM
Blood [4]
  IC50: > 100 µM
Blood [2]
  IC50: > 100 µM
Blood [3]
  IC50: > 100 µM

## CCCNC(=O)c1ccc(Cl)cc1NC(=O)c1c(F)cccc1F
Blood [1]
  IC50: 2.9 µM
Blood [4]
  IC50: > 100 µM
Blood [2]
  IC50: > 100 µM
Blood [3]
  IC50: 1 µM

## CCOC(=O)c1ccc(Cl)cc1NC(=O)c1ccccc1F
Blood [1]
  IC50: 3.8 µM
Blood [4]
  IC50: > 100 µM
Blood [2]
  IC50: > 100 µM
Blood [3]
  IC50: 20.1 µM

## CCOC(=O)c1ccc(Cl)cc1NC(=O)c1ccccc1C
Blood [1]
  IC50: 4.9 µM
Blood [4]
  IC50: > 100 µM
Blood [2]
  IC50: > 100 µM
Blood [3]
  IC50: 15.9 µM

## CCCOC(=O)c1ccc(Cl)cc1NC(=O)c1ccccc1Br
Blood [1]
  IC50: 3.5 µM
Blood [4]
  IC50: > 100 µM
Blood [2]
  IC50: > 100 µM
Blood [3]
  IC50: 9.5 µM

## CCCOC(=O)c1ccc(F)cc1NC(=O)c1ccccc1OC
Blood [1]
  IC50: 31.5 µM
Blood [2]
  IC50: > 100 µM
Blood [3]
  IC50: 33.2 µM

## CCCOC(=O)c1ccc(C)cc1NC(=O)c1ccccc1Br
Blood [1]
  IC50: 3.1 µM
Blood [3]
  IC50: 27.3 µM

## CCOC(=O)c1ccc(Cl)cc1NC(=O)c1c(Cl)cccc1Cl
Blood [1]
  IC50: 68.3 µM
Blood [4]
  IC50: > 100 µM
Blood [2]
  IC50: > 100 µM
Blood [3]
  IC50: 32.3 µM

## CCCOC(=O)c1ccc(C)cc1NC(=O)c1ccccc1OC
Blood [1]
  IC50: 10.4 µM
Blood [2]
  IC50: > 100 µM
Blood [3]
  IC50: 62.5 µM

## CCCOC(=O)c1ccc(Cl)cc1NC(=O)c1c(F)cccc1F
Blood [1]
  IC50: 0.5 µM
Blood [4]
  IC50: > 100 µM
Platelet [5]
  Activity: 45.47 ng
Platelet [6]
  Activity: 7.74 ng
Blood [2]
  IC50: 48.8 µM

## CCCOC(=O)c1ccc([N+](=O)[O-])cc1NC(=O)c1ccccc1Cl
Blood [1]
  IC50: 2 µM
Blood [2]
  IC50: > 100 µM
Blood [3]
  IC50: 2.9 µM

## CC(C)OC(=O)c1ccc(Cl)cc1NC(=O)c1ccccc1Cl
Blood [1]
  IC50: 82.2 µM
Blood [4]
  IC50: > 100 µM
Blood [2]
  IC50: > 100 µM
Blood [3]
  IC50: 8.51 µM

## CC(=O)Oc1ccccc1C(=O)O [ASPIRIN]
Blood [1]
  IC50: 150 µM
Blood [4]
  IC50: > 100 µM
Platelet [7]
  Activity: 26.68 ng
Blood [2]
  IC50: > 100 µM
Blood [3]
  IC50: 153 µM

## CCCOC(=O)c1ccc([N+](=O)[O-])cc1NC(=O)c1ccccc1OC
Blood [1]
  IC50: > 100 µM
Blood [2]
  IC50: > 100 µM
Blood [3]
  IC50: > 100 µM

## CCCOC(=O)c1ccc(F)cc1NC(=O)c1ccccc1F
Blood [1]
  IC50: 1.6 µM
Blood [2]
  IC50: > 100 µM
Blood [3]
  IC50: 14.5 µM

## CCCCOC(=O)c1ccc(Cl)cc1NC(=O)c1c(F)cccc1F
Blood [1]
  IC50: 1.5 µM
Blood [4]
  IC50: > 100 µM
Blood [2]
  IC50: > 100 µM
Blood [3]
  IC50: 21.8 µM

## CCOC(=O)c1ccc(Cl)cc1NC(=O)c1ccccc1Br
Blood [1]
  IC50: 3.6 µM
Blood [4]
  IC50: > 100 µM
Blood [2]
  IC50: > 100 µM
Blood [3]
  IC50: 13.9 µM

## CCOC(=O)c1ccc(Cl)cc1NC(=O)c1c(F)cccc1F
Blood [1]
  IC50: 0.9 µM
Blood [4]
  IC50: > 100 µM
Blood [2]
  IC50: > 100 µM
